# High-throughput results from PubChem.
# Hck-Nef inh: inhibitors of Nef-activated human Hck kinase, primary screen, biochemical, Z-Lyte FRET, 384-well, Hck-YEEI. Tyrosine-protein kinase HCK (Homo sapiens), P08631. Recombinant Hck-YEEI plus Nef, Z-Lyte FRET kinase assay. inhibition, % at 20 µM. 0.68% of 220,000 active. AID 463187, 2010;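 active means Hck-Nef kinase inhibition above about 50%, limit read from the data; inactive means inhibition below that limit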;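 further: 0% = DMSO with Hck plus Nef and 100% = Hck alone without Nef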
# Target sequence (P08631 whole entry, looked up): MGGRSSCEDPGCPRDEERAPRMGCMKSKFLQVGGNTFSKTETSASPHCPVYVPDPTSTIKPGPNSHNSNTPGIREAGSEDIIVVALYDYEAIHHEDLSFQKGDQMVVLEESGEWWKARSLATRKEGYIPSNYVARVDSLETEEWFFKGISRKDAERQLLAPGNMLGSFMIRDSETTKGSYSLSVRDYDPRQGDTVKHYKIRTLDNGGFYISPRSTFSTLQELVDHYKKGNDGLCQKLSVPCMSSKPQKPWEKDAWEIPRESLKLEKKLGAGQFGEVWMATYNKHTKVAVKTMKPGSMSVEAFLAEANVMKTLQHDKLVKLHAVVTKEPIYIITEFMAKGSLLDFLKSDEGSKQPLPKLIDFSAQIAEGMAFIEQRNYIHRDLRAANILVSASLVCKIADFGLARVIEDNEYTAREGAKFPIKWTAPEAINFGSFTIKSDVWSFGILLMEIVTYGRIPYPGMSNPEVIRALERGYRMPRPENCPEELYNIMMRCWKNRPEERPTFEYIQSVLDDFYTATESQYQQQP
# RanGTP-Impb inh: inhibitors of RanGTP-importin-beta interaction, primary screen, biochemical, FRET, CFP-Ran, YFP-importin-beta, homogeneous; cell-free CFP-Ran/YFP-importin-beta FRET ratio; inhibition, % (concentration not given with the values); 1.1% of 300,000 active; AID 2216, 2009;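 active means more than half of the replicate wells show a fall in the fluorescence ratio signal beyond about 16%, limit read from the data, passing the limit was not always enough; inconclusive means exactly half of the replicate wells pass the set limit; inactive means fewer than half of replicates pass the limit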;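 further: 0% = DMSO wells and 100% = Ran loaded with GDP instead of GTP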
# Runt-CBFb FRET: inhibitors of RUNX1 Runt–CBFb binding, primary screen, biochemical, FRET, Cerulean-Runt, Venus-CBFb, uHTS; Cerulean-Runt/Venus-CBFb FRET ratio 530/480, 1 h; inhibition, % at 20 µM; 0.46% of 220,000 active;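 active means inhibition over about 50% at 20 µM in the single-dose screen, limit read from the data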;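 further: 0% = DMSO wells and 100% = excess unlabeled CBFb competitor control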
#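 test system = Cerulean-tagged RUNX1 Runt domain (FRET donor) fusion protein | reagent = Venus-CBFb binding partner, 100 nM | incubation = protein complex preformed 1 h, compound exposure 1 h, room temperature, dark | detection = FRET fluorescence | read-out basis = loss of energy transfer signal | controls = 5 µM unlabeled CBFb as full-inhibition high control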
# Runt-SMMHC FRET: inhibitors of RUNX1 Runt–CBFb-SMMHC binding, primary screen, biochemical, FRET, Cerulean-Runt, Venus-CBFb-SMMHC, uHTS; Runt-related transcription factor 1 (Homo sapiens) + Core-binding factor subunit beta …; Cerulean-Runt/Venus-CBFb-SMMHC FRET ratio 530/480, 1 h; inhibition, % at 20 µM; 0.74% of 220,000 active; AID 1434, 2008;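 active means mean inhibition across duplicate retests at 20 µM reaching about 50%, limit read from the data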;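 further: 0% = DMSO wells and 100% = wells with excess untagged CBFb-SMMHC; inhibitors lower the FRET ratio by blocking Runt binding to CBFb-SMMHC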
# Starred values were filed as active, the others as inactive; ? = inconclusive; . = no result shown; ! = a repeat was not active. An excerpt weighted towards active compounds, which were near 1.9% of everything screened.
SMILES,Hck-Nef inh,RanGTP-Impb inh,Runt-CBFb FRET,Runt-SMMHC FRET
O=c1c(-c2nc3ccccc3s2)cccn1Cc1ccccc1,8,9,12,32
N=c1c(C(=O)NCc2ccc3c(c2)OCO3)cc2c(=O)n3ccccc3nc2n1CC1CCCO1 (stereo unspecified),.,-13,.,.
COc1cc2nc(N3CCN(C(=O)c4ccco4)CC3)nc(N)c2cc1OC,2,25*!,0,-1
CCn1cc(C2=NC(CC(C)C)CO2)c2ccccc21 (stereo unspecified),-2,0,1,-2
O=C(NCCN1CCCC1)c1ccc(Cl)cc1,38,-3,0,-1
O=C(/C=C/c1ccc(O)c(O)c1)O[C@H](Cc1ccc(O)c(O)c1)C(=O)O,52*,12,42,21
CCCCn1c(NC(=O)c2ccc(F)cc2)c(C#N)c2nc3ccccc3nc21,.,18*,.,.
COc1cc(OC)cc(N(C(=O)CNC(=O)c2ccco2)C(C(=O)NCC2CCCO2)c2ccccc2)c1 (stereo unspecified),.,1,.,.
COc1ccc(CCNC(=O)CN(C)S(=O)(=O)c2ccc(OC)cc2)cc1,.,-3,.,.
Cc1ccc(/C=C2\Oc3c(ccc(O)c3CN3CCN(CCO)CC3)C2=O)cc1,0,35*,3,90*
COc1ccc(C2=Nc3nc(-c4ccccc4)cn3C(c3ccc(OC)cc3)C2)cc1 (stereo unspecified),1,28*,-73,-97
CN1C(=O)N(C)c2ccc(C=O)c3cccc1c23,-5,-6,59*,92*
COc1ccc(CCn2c(O)cc3nn(-c4nc5ccccc5s4)c(=O)c-3c2C)cc1,68*,5,-3,-16
Cc1nc2nc(-c3ccc(Cl)cc3)cn2nc1C,4,78*,61*,57*
CC(C)Cn1nc(NC(=O)C2CCCO2)c2cc3ccccc3nc21 (stereo unspecified),29,27*,21,39
Oc1ccc2nnc3c(Br)cnn3c2c1,.,53*,.,.
Cc1c(C#N)c(=O)oc2ccc3ccccc3c12,8,1,71*,97*
COc1ccc(C2C3=C(CC(C)(C)CC3=O)Nc3c2c(=O)[nH]c2nc(C)nn32)cc1 (stereo unspecified),4,46*,87*,135*
Nc1nc(C2CC(=O)OC23CCCCC3)cs1 (stereo unspecified),6,21*,3,-1
CN(c1ccccc1)S(=O)(=O)c1cccc(C(=O)Nc2nn[nH]n2)c1,3,1,1,-3
Cc1ccc(S(=O)(=O)Nc2ccc3c(c2)ncn3C(C)(C)C)cc1,4,3,-2,1
COCCn1c(C)cc2c(c1=O)C(c1ccco1)C(C#N)=C(N)O2 (stereo unspecified),0,8,112*,117*
CN(CC(=O)Nc1ccccc1C(F)(F)F)C(=O)c1cc([N+](=O)[O-])ccc1N1CCOCC1,.,-1,.,.
O=C(CCn1c(=O)c2ccccc2n(Cc2cc(=O)n3ccccc3n2)c1=O)NCc1ccco1,-9,-1,-1,4
Cc1ccccc1C(=O)N1CCC(C(=O)NCCc2ccc(S(N)(=O)=O)cc2)CC1,.,-3,.,.
SMILES,Hck-Nef inh,RanGTP-Impb inh,Runt-CBFb FRET,Runt-SMMHC FRET
CC(C)(C)C1=CC(=O)C(=O)C(C(C)(C)C)=C1,56*,3,48,70
Cc1cccn2c(=O)c3cc(C(=O)NCCc4ccccc4)c(=N)n(Cc4ccco4)c3nc12,.,74*,.,.
N#Cc1cc2cc3c(cc2nc1N1CCCCC1)OCCO3,-14,59*,34,107*
O=C(O)c1cccc(S(=O)(=O)Nc2ccc3c(c2)CCC3)c1,.,2,.,.
CCOc1ccc(N(CC(=O)Nc2ccc(C)c(C)c2)S(C)(=O)=O)cc1,.,5,.,.
CCCCOC(=O)c1ccc(NC(=O)C(=O)CC(=O)c2ccc(OC)cc2)cc1,.,-4,.,.
CCc1cc(=O)n2c([nH]c3ccccc32)c1C#N,6,-5,7,5
COc1ccc(C(=O)N=c2c(C#N)cc3c(=O)n4cccc(C)c4nc3n2Cc2ccco2)cc1,8,78*,70*,.
CCc1nnc(NC(=O)C(C)Sc2ccccc2)s1 (stereo unspecified),1,25*,0,0
N#C/C(=C\c1ccc(O)c(O)c1)C(=O)Nc1cccc2ncccc12,.,93*,.,.
CC1(C)CC(=O)C=C(Nc2ccc(C(=O)O)cc2)C1,0,29*,2,0
COCCNC(=O)/C(C#N)=C/c1ccc(OC(=O)c2cccs2)c(OC)c1,22,1,-2,1
COCCn1c(-c2ccco2)nc2nc3ccccc3nc21,120*,19*,8,66*
Cc1ccc(S(=O)(=O)N(C)C)cc1NC(=O)COC(=O)Cc1ccccc1F,.,-2,.,.
CCOc1ccc(OCC)c(NC(=O)CCNS(=O)(=O)c2cc(Br)cnc2N)c1,.,1,.,.
O=C(NCC(O)CN1CCOCC1)c1ccc([N+](=O)[O-])cc1 (stereo unspecified),0,-1,0,0
Cc1nc(N)c(C#N)c(-c2cccnc2)c1-c1ccccc1,.,-2,.,.
Cc1ccc(-n2c(C(C)C)nc3oc4ccccc4c(=O)c3c2=O)cc1,22,0,-1,1
O=C(NCCCCc1ccccc1)C1CCCC1,.,-1,.,.
Cn1c(=O)c2c(ncn2Cc2ccccc2)n(C)c1=O,13,-4,0,1
C/C(=N\Nc1nc2ccccc2s1)c1cccs1,4,22*,-3,2
CC(CN1CCC(n2nccc2NC(=O)CCCc2ccccc2)CC1)c1ccccc1 (stereo unspecified),.,1,.,.
CC(=O)N1CCc2c(sc(NC(=O)Cc3ccccc3)c2C#N)C1,.,-2,.,.
COc1ccc(C)cc1NC(=O)c1cc2c(=O)n3ccccc3nc2n1C,-16,.,-64,92*
CCCC(=O)Nc1ccc(Cl)c(NC(=O)c2cccnc2)c1,4,0,-1,0
CC(C)NC(=O)COc1ccc(S(=O)(=O)N(C)Cc2ccccc2)cc1,19,8,0,0
O=C(CCc1ccc(S(=O)(=O)N2CCOCC2)cc1)Nc1nccs1,-2,1,104*,147
